According to the RNAGym collection of RNA variant scans (doi:10.1002/anie.201605470):

B1: Osa-1-4 twister ribozyme (parent)
chain: CCGCCUAACACUGCCAAUGCCGGUCCCAAGCCCGGAUAAAAGUGGAGGGGGCGG

Variants of: B1
Experiment: self-cleavage, relative activity (ratio to wild type); higher = more cleavage; co-transcriptional
Method in brief: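 The 48 positions downstream of the cleavage site in a 54-nucleotide Oryza sativa twister ribozyme template were synthesised at 97 % wild-type base and 1 % of each other base. The template was transcribed in vitro at 37 °C for 2 h, with self-cleavage allowed during transcription. Reads with or without upstream sequence after deep sequencing marked cleavage status, and relative activity is fraction cleaved normalised to wild type.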

Variant	self-cleavage
CCGCCUAACACUGGCAAUGCCGGUCCCAAGCCCGGAUAAAAAUGGAGGGGGCGG [C14G G42A]	0.09
CCGCCUAACACUGGCAAUGCCGGUCCCAAGCCCGGAUAAAAGUGGAGGGGGCGG [C14G]	0.21
CCGCCUAACACUGACAAUGCCGGUCCCAAGCCCGGAUAAAAGGGGAGGGGGCGG [C14A U43G]	0.07
CCGCCUAACACUGACAAUGCCGGUCCCAAGCCCGGAUAAAAGCGGAGGGGGCGG [C14A U43C]	0.06
CCGCCUAACACUGACAAUGCCGGUCCCAAGCCCGGAUAAAAGAGGAGGGGGCGG [C14A U43A]	0.06
CCGCCUAACACUGACAAUGCCGGUCCCAAGCCCGGAUAAAAGUGGAUGGGGCGG [C14A G47U]	0.05
CCGCCUAACACUGACAAUGCCGGUCCCAAGCCCGGAUAAAAGUGGACGGGGCGG [C14A G47C]	0.03
CCGCCUAACACUGACAAUGCCGGUCCCAAGCCCGGAUAAAAGUGGAAGGGGCGG [C14A G47A]	0.04
CCGCCUAACACUGGCAAUGGCGGUCCCAAGCCCGGAUAAAAGUGGAGGGGGCGG [C14G C20G]	0.16
CCGCCUAACACUGGCAAUGACGGUCCCAAGCCCGGAUAAAAGUGGAGGGGGCGG [C14G C20A]	0.17
CCGCCUAACACUGGCAAUGUCGGUCCCAAGCCCGGAUAAAAGUGGAGGGGGCGG [C14G C20U]	0.22
CCGCCUAACACUGGCAAUGCCGGUCCCAAGCCUGGAUAAAAGUGGAGGGGGCGG [C14G C33U]	0.07
CCGCCUAACACUGGCAAUGCCGGUCCCAAGCCAGGAUAAAAGUGGAGGGGGCGG [C14G C33A]	0.04
CCGCCUAACACUGGCAAUGCCGGUCCCAAGCCGGGAUAAAAGUGGAGGGGGCGG [C14G C33G]	0.05
CCGCCUAACACUGGCAAUGCCGGUCCAAAGCCCGGAUAAAAGUGGAGGGGGCGG [C14G C27A]	0.03
CCGCCUAACACUGGCAAUGCCGGUCCUAAGCCCGGAUAAAAGUGGAGGGGGCGG [C14G C27U]	0.07
CCGCCUAACACUGGCAAUGCCGGUCCGAAGCCCGGAUAAAAGUGGAGGGGGCGG [C14G C27G]	0.07
CCGCCUAACACUGACAAUGCCGGUCCCAAGCCCGGAUAAAAGUGUAGGGGGCGG [C14A G45U]	0.03
CCGCCUAACACUGACAAUGCCGGUCCCAAGCCCGGAUAAAAGUGAAGGGGGCGG [C14A G45A]	0.04
CCGCCUAACACUGACAAUGCCGGUCCCAAGCCCGGAUAAAAGUGCAGGGGGCGG [C14A G45C]	0.01
CCGCCUAACACCGACAAUGCCGGUCCCAAGCCCGGAUAAAAGUGGAGGGGGCGG [C14A U12C]	0.05
CCGCCUAACACGGACAAUGCCGGUCCCAAGCCCGGAUAAAAGUGGAGGGGGCGG [C14A U12G]	0.06
CCGCCUAACACAGACAAUGCCGGUCCCAAGCCCGGAUAAAAGUGGAGGGGGCGG [C14A U12A]	0.08
CCGCCUAACACUGGCAAUACCGGUCCCAAGCCCGGAUAAAAGUGGAGGGGGCGG [C14G G19A]	0.24
CCGCCUAACACUGGCAAUCCCGGUCCCAAGCCCGGAUAAAAGUGGAGGGGGCGG [C14G G19C]	0.04

Variant	self-cleavage
CCGCCUAACACUGGCAAUUCCGGUCCCAAGCCCGGAUAAAAGUGGAGGGGGCGG [C14G G19U]	0.08
CCGCCUAACACUGGCAAUGCCGGUCCCAAGCGCGGAUAAAAGUGGAGGGGGCGG [C14G C32G]	0.08
CCGCCUAACACUGGCAAUGCCGGUCCCAAGCACGGAUAAAAGUGGAGGGGGCGG [C14G C32A]	0.03
CCGCCUAACACUGGCAAUGCCGGUCCCAAGCUCGGAUAAAAGUGGAGGGGGCGG [C14G C32U]	0.04
CCGCCUAACACUGGCAAUGCCGGUCCCAAGCCCGGAUAAAAGUGGAGGGGGUGG [C14G C52U]	0.18
CCGCCUAACACUGGCAAUGCCGGUCCCAAGCCCGGAUAAAAGUGGAGGGGGGGG [C14G C52G]	0.13
CCGCCUAACACUGGCAAUGCCGGUCCCAAGCCCGGAUAAAAGUGGAGGGGGAGG [C14G C52A]	0.14
CCGCCUAACACUGGGAAUGCCGGUCCCAAGCCCGGAUAAAAGUGGAGGGGGCGG [C14G C15G]	0.22
CCGCCUAACACUGGUAAUGCCGGUCCCAAGCCCGGAUAAAAGUGGAGGGGGCGG [C14G C15U]	0.06
CCGCCUAACACUGGAAAUGCCGGUCCCAAGCCCGGAUAAAAGUGGAGGGGGCGG [C14G C15A]	0.06
CCGCCUAACACUGGCAAUGCCAGUCCCAAGCCCGGAUAAAAGUGGAGGGGGCGG [C14G G22A]	0.07
CCGCCUAACACUGGCAAUGCCUGUCCCAAGCCCGGAUAAAAGUGGAGGGGGCGG [C14G G22U]	0.07
CCGCCUAACACUGGCAAUGCCCGUCCCAAGCCCGGAUAAAAGUGGAGGGGGCGG [C14G G22C]	0.07
CCGCCUAACACUGACAAUGCCGGUCCCAAGCCCGGAUAAAAGUGGAGGGGACGG [C14A G51A]	0.06
CCGCCUAACACUGACAAUGCCGGUCCCAAGCCCGGAUAAAAGUGGAGGGGCCGG [C14A G51C]	0.02
CCGCCUAACACUGACAAUGCCGGUCCCAAGCCCGGAUAAAAGUGGAGGGGUCGG [C14A G51U]	0.04
CCGCCUAACACUGACAAGGCCGGUCCCAAGCCCGGAUAAAAGUGGAGGGGGCGG [C14A U18G]	0.11
CCGCCUAACACUGACAACGCCGGUCCCAAGCCCGGAUAAAAGUGGAGGGGGCGG [C14A U18C]	0.11
CCGCCUAACACUGACAAAGCCGGUCCCAAGCCCGGAUAAAAGUGGAGGGGGCGG [C14A U18A]	0.09
CCGCCUAACACUGACAAUGCCGGUCCCAAGCCCGGAUAAAAGUGGAGGGGGCAG [C14A G53A]	0.06
CCGCCUAACACUGACAAUGCCGGUCCCAAGCCCGGAUAAAAGUGGAGGGGGCUG [C14A G53U]	0.05
CCGCCUAACACUGACAAUGCCGGUCCCAAGCCCGGAUAAAAGUGGAGGGGGCCG [C14A G53C]	0.02
CCGCCUAACACUGGCAAUGCCGGUCCCAAUCCCGGAUAAAAGUGGAGGGGGCGG [C14G G30U]	0.14
CCGCCUAACACUGGCAAUGCCGGUCCCAACCCCGGAUAAAAGUGGAGGGGGCGG [C14G G30C]	0.64
CCGCCUAACACUGGCAAUGCCGGUCCCAAACCCGGAUAAAAGUGGAGGGGGCGG [C14G G30A]	0.07

Variant	self-cleavage
CCGCCUAACACUGACAAUGCCGGUCCCAAGCCCGGAUAAAAGUGGAGGGUGCGG [C14A G50U]	0.07
CCGCCUAACACUGACAAUGCCGGUCCCAAGCCCGGAUAAAAGUGGAGGGAGCGG [C14A G50A]	0.09
CCGCCUAACACUGACAAUGCCGGUCCCAAGCCCGGAUAAAAGUGGAGGGCGCGG [C14A G50C]	0.08
CCGCCUAACACUGACAAUGCCGGUCCCAAGCCCGGAAAAAAGUGGAGGGGGCGG [C14A U37A]	0.07
CCGCCUAACACUGACAAUGCCGGUCCCAAGCCCGGAGAAAAGUGGAGGGGGCGG [C14A U37G]	0.15
CCGCCUAACACUGACAAUGCCGGUCCCAAGCCCGGACAAAAGUGGAGGGGGCGG [C14A U37C]	0.12
CCGCCUAACACUGACAAUGCCGGUCCCAAGCCCGGAUAAAAGUGGAGGCGGCGG [C14A G49C]	0.01
CCGCCUAACACUGACAAUGCCGGUCCCAAGCCCGGAUAAAAGUGGAGGUGGCGG [C14A G49U]	0.03
CCGCCUAACACUGACAAUGCCGGUCCCAAGCCCGGAUAAAAGUGGAGGAGGCGG [C14A G49A]	0.02
CCGCCUAACACUGGCAAUGCCGCUCCCAAGCCCGGAUAAAAGUGGAGGGGGCGG [C14G G23C]	0.04
CCGCCUAACACUGGCAAUGCCGAUCCCAAGCCCGGAUAAAAGUGGAGGGGGCGG [C14G G23A]	0.08
CCGCCUAACACUGGCAAUGCCGUUCCCAAGCCCGGAUAAAAGUGGAGGGGGCGG [C14G G23U]	0.03
CCGCCUAACACUUGCAAUGCCGGUCCCAAGCCCGGAUAAAAGUGGAGGGGGCGG [C14G G13U]	0.05
CCGCCUAACACUAGCAAUGCCGGUCCCAAGCCCGGAUAAAAGUGGAGGGGGCGG [C14G G13A]	0.07
CCGCCUAACACUCGCAAUGCCGGUCCCAAGCCCGGAUAAAAGUGGAGGGGGCGG [C14G G13C]	0.01
CCGCCUAACACUGGCAAUGCCGGUCCCAAGCCCCGAUAAAAGUGGAGGGGGCGG [C14G G34C]	0.09
CCGCCUAACACUGGCAAUGCCGGUCCCAAGCCCAGAUAAAAGUGGAGGGGGCGG [C14G G34A]	0.13
CCGCCUAACACUGGCAAUGCCGGUCCCAAGCCCUGAUAAAAGUGGAGGGGGCGG [C14G G34U]	0.06
CCGCCUAACACUGACAAUGCCGGACCCAAGCCCGGAUAAAAGUGGAGGGGGCGG [C14A U24A]	0.03
CCGCCUAACACUGACAAUGCCGGCCCCAAGCCCGGAUAAAAGUGGAGGGGGCGG [C14A U24C]	0.04
CCGCCUAACACUGACAAUGCCGGGCCCAAGCCCGGAUAAAAGUGGAGGGGGCGG [C14A U24G]	0.02
CCGCCUAACACUGGCAAUGCCGGUCGCAAGCCCGGAUAAAAGUGGAGGGGGCGG [C14G C26G]	0.07
CCGCCUAACACUGGCAAUGCCGGUCUCAAGCCCGGAUAAAAGUGGAGGGGGCGG [C14G C26U]	0.07
CCGCCUAACACUGGCAAUGCCGGUCACAAGCCCGGAUAAAAGUGGAGGGGGCGG [C14G C26A]	0.03
CCGCCUAACACUGACAAUGCCGGUCCCAAGCCCGGAUAAAAGUCGAGGGGGCGG [C14A G44C]	0.06

Variant	self-cleavage
CCGCCUAACACUGACAAUGCCGGUCCCAAGCCCGGAUAAAAGUUGAGGGGGCGG [C14A G44U]	0.05
CCGCCUAACACUGGCAAUGCCGGUCCCAAGCCCGCAUAAAAGUGGAGGGGGCGG [C14G G35C]	0.04
CCGCCUAACACUGGCAAUGCCGGUCCCAAGCCCGAAUAAAAGUGGAGGGGGCGG [C14G G35A]	0.07
CCGCCUAACACUGGCAAUGCCGGUCCCAAGCCCGUAUAAAAGUGGAGGGGGCGG [C14G G35U]	0.06
CCGCCUAACACUGGCAAUGCGGGUCCCAAGCCCGGAUAAAAGUGGAGGGGGCGG [C14G C21G]	0.05
CCGCCUAACACUGGCAAUGCUGGUCCCAAGCCCGGAUAAAAGUGGAGGGGGCGG [C14G C21U]	0.16
CCGCCUAACACUGGCAAUGCAGGUCCCAAGCCCGGAUAAAAGUGGAGGGGGCGG [C14G C21A]	0.09
CCGCCUAACACUGGCAAUGCCGGUUCCAAGCCCGGAUAAAAGUGGAGGGGGCGG [C14G C25U]	0.12
CCGCCUAACACUGGCAAUGCCGGUGCCAAGCCCGGAUAAAAGUGGAGGGGGCGG [C14G C25G]	0.07
CCGCCUAACACUGGCAAUGCCGGUACCAAGCCCGGAUAAAAGUGGAGGGGGCGG [C14G C25A]	0.03
CCGCCUAACACUGACAAUGCCGGUCCCAAGCCCGGAUAAAAGUGGAGAGGGCGG [C14A G48A]	0.02
CCGCCUAACACUGACAAUGCCGGUCCCAAGCCCGGAUAAAAGUGGAGCGGGCGG [C14A G48C]	0.02
CCGCCUAACACUGACAAUGCCGGUCCCAAGCCCGGAUAAAAGUGGAGUGGGCGG [C14A G48U]	0.02
CCGCCUAACACUGACAAUGCCGGUCCCAAGCCCGGAUAAAAGUGGAGGGGGCGU [C14A G54U]	0.22
CCGCCUAACACUGACAAUGCCGGUCCCAAGCCCGGAUAAAAGUGGAGGGGGCGC [C14A G54C]	0.06
CCGCCUAACACUGACAAUGCCGGUCCCAAGCCCGGAUAAAAGUGGAGGGGGCGA [C14A G54A]	0.1
CCGCCUAAAACUGGCAAUGCCGGUCCCAAGCCCGGAUAAAAGUGGAGGGGGCGG [C14G C9A]	0.04
CCGCCUAAUACUGGCAAUGCCGGUCCCAAGCCCGGAUAAAAGUGGAGGGGGCGG [C14G C9U]	0.08
CCGCCUAAGACUGGCAAUGCCGGUCCCAAGCCCGGAUAAAAGUGGAGGGGGCGG [C14G C9G]	0.16
CCGCCUAACACUGGCAAUGCCGGUCCCAAGGCCGGAUAAAAGUGGAGGGGGCGG [C14G C31G]	0.15
CCGCCUAACACUGGCAAUGCCGGUCCCAAGACCGGAUAAAAGUGGAGGGGGCGG [C14G C31A]	0.02
CCGCCUAACACUGGCAAUGCCGGUCCCAAGUCCGGAUAAAAGUGGAGGGGGCGG [C14G C31U]	0.05
